Reference: ChEMBL document CHEMBL3865817, “Synthesis and biological evaluation of C(5)-substituted derivatives of leukotriene biosynthesis inhibitor BRP-7” (Eur J Med Chem, 2016)
The source made the active and inactive calls. The calls are words filed in the database; no cut-off is given here.

Columns and labels:
[1] = target: T1, Arachidonate 5-lipoxygenase-activating protein (Homo sapiens) (UniProt P20292); assay: (§1) Inhibition of FLAP in human neutrophils assessed as suppression of A23187-stimulated 5-LO product formation using arachidonic acid as substrate measured as residual activity at 1 uM preincubated for 15 mins followed by A23187/arachidonic acid addition after 10 mins RP-HPLC/UV analysis relative to control
T1 sequence (whole entry): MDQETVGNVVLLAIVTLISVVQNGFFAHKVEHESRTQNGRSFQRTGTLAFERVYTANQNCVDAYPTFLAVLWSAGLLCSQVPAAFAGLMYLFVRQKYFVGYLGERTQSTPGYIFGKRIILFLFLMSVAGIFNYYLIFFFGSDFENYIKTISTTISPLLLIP
Procedure, shortened: (§2)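 Neutrophils were isolated from human blood by dextran sedimentation, Nycoprep centrifugation and hypotonic lysis of erythrocytes, then resuspended in PGC buffer (PBS pH 7.4, 1 mg/ml glucose, 1 mM CaCl2). Cells were pre-incubated with compound or vehicle (0.1% DMSO) for 15 min at 37 °C, stimulated with 2.5 µM A23187 for 10 min, and stopped with methanol. Internal standard PGB1. 5-LO products (LTB4, its trans isomers, 5-H(P)ETE) were measured by HPLC.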

[2] = target: T1, Arachidonate 5-lipoxygenase-activating protein (Homo sapiens); assay: Inhibition of FLAP (unknown origin) expressed in HEK293 cells co-expressing 5-LO assessed as suppression of A23187-stimulated 5-LO product formation at 0.3 uM using arachidonic acid as substrate preincubated for 15 mins followed by A23187/substrate addition by RP-HPLC analysis; assay type: cell-based
[3] = target: T2, Arachidonate 5-lipoxygenase-activating protein (Homo sapiens, UniProt P20292); assay: Inhibition of FLAP in human monocytes assessed as suppression of fMLP/LPS-stimulated cys-LT formation preincubated for 15 mins measured after 10 mins by ELISA; assay type: cell-based
T2 sequence (P20292 whole entry): T1 sequence (whole entry)

[4] = target: T2, Arachidonate 5-lipoxygenase-activating protein; assay: (§3) Inhibition of FLAP in human neutrophils assessed as suppression of A23187-stimulated 5-LO product formation using arachidonic acid as substrate preincubated for 15 mins followed by A23187/arachidonic acid addition after 10 mins RP-HPLC/UV analysis; procedure, shortened: as §2
[5] = target: T1, Arachidonate 5-lipoxygenase-activating protein (Homo sapiens); assay: as §3; procedure, shortened: as §2
[6] = target: T1, Arachidonate 5-lipoxygenase-activating protein (Homo sapiens); assay: Potency index, ratio of BRP-7 IC50 to compound IC50 for FLAP in human neutrophils
[7] = target: T2, Arachidonate 5-lipoxygenase-activating protein; assay: Inhibition of FLAP in human monocytes assessed as suppression of A23187-stimulated 5-LO product formation preincubated for 15 mins followed by A23187 after 10 mins RP-HPLC/UV analysis; assay type: cell-based
[8] = target: T2, Arachidonate 5-lipoxygenase-activating protein; assay: Inhibition of FLAP in human monocytes assessed as suppression of A23187-stimulated 5-LO product formation using 10 uM arachidonic acid as substrate preincubated for 15 mins followed by A23187/arachidonic acid addition after 10 mins by RP-HPLC/UV analysis; assay type: cell-based
[9] = target: T1, Arachidonate 5-lipoxygenase-activating protein (Homo sapiens); assay: as §1, with “at 10” for “at 1”; procedure, shortened: as §2
[10] = target: T3, Polyunsaturated fatty acid 5-lipoxygenase (Homo sapiens) (UniProt P09917); settings: 3 uM
T3 sequence (whole entry): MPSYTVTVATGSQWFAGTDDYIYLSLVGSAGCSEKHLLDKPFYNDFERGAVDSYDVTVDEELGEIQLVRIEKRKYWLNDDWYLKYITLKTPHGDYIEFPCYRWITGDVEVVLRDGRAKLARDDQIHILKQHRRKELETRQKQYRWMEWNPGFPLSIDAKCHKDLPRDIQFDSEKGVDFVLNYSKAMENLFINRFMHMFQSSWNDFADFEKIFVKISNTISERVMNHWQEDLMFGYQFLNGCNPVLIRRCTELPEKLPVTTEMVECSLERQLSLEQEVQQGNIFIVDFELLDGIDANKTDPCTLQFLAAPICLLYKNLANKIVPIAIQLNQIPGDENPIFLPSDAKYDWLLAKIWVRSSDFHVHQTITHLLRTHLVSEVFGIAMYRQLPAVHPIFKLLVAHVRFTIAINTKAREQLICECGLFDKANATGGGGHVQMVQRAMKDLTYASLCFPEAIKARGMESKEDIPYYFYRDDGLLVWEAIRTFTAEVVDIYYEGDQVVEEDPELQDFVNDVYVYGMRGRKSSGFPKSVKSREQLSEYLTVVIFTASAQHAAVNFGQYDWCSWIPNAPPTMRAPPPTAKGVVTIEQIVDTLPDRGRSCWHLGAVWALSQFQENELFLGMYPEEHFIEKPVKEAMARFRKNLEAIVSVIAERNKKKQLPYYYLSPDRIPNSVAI

Structure (SMILES) | Activity [1] [%] | Activity [9] [%] | further results
CC(C)Cc1ccc(C(C)c2nc3cc(OCc4ccccc4C(F)(F)F)ccc3n2Cc2ccccc2C(F)(F)F)cc1 (stereo not given) | 90.9 | – | –
CC(C)c1ccc2c(c1)c(SC(C)(C)C)c(CC(C)(C)C(=O)O)n2Cc1ccc(Cl)cc1 | 2.7 | – | inhibition [2]: Active
CC(C)Cc1ccc(C(C)c2nc3cc(C#N)ccc3n2Cc2ccccc2Cl)cc1 (stereo not given) | 0 | – | IC50 [3]: 12 nM; IC50 [4]: 70 nM; inhibition [5]: Dose-dependent effect; Ratio IC50 [6]: 4.4; IC50 [7]: 26 nM; IC50 [8]: 35 nM; inhibition [2]: Active
CC(C)Cc1ccc(C(C)c2nc3cc(OCc4ccc(OC(F)(F)F)cc4)ccc3n2Cc2ccccc2C(F)(F)F)cc1 (stereo not given) | 99.9 | – | –
C=CCOc1ccc2c(c1)nc(C(C)c1ccc(CC(C)C)cc1)n2Cc1ccccc1C(F)(F)F (stereo not given) | 7.5 | 0.6 | IC50 [4]: 170 nM
CC(C)Cc1ccc(C(C)c2nc3cc(OCc4ccccn4)ccc3n2Cc2ccccc2C(F)(F)F)cc1 (stereo not given) | 0 | – | IC50 [4]: 150 nM
COc1ccc(COc2ccc3c(c2)nc(C(C)c2ccc(CC(C)C)cc2)n3Cc2ccccc2C(F)(F)F)cc1 (stereo not given) | 81.6 | 80.1 | –
COC(=O)COc1ccc2c(c1)nc(C(C)c1ccc(CC(C)C)cc1)n2Cc1ccccc1C(F)(F)F (stereo not given) | 1.9 | – | IC50 [4]: 210 nM
CC(C)Cc1ccc(C(C)c2nc3cc(OCc4ccc(C#N)cc4)ccc3n2Cc2ccccc2C(F)(F)F)cc1 (stereo not given) | 71.1 | – | –
Cc1ccc(COc2ccc3c(c2)nc(C(C)c2ccc(CC(C)C)cc2)n3Cc2ccccc2C(F)(F)F)cc1 (stereo not given) | 92.6 | 90.5 | –
CCCCOc1ccc2c(c1)nc(C(C)c1ccc(CC(C)C)cc1)n2Cc1ccccc1C(F)(F)F (stereo not given) | 58.1 | – | –
CC(C)=CCOc1ccc2c(c1)nc(C(C)c1ccc(CC(C)C)cc1)n2Cc1ccccc1C(F)(F)F (stereo not given) | 60.2 | – | –
CC(C)Cc1ccc(C(C)c2nc3cc(OCc4ccc(C(C)(C)C)cc4)ccc3n2Cc2ccccc2C(F)(F)F)cc1 (stereo not given) | 94.9 | 94 | –
Cc1cccc(COc2ccc3c(c2)nc(C(C)c2ccc(CC(C)C)cc2)n3Cc2ccccc2C(F)(F)F)c1 (stereo not given) | 98.2 | – | –
CC(C)Cc1ccc(C(C)c2nc3cc(OCc4ccccc4Cl)ccc3n2Cc2ccccc2C(F)(F)F)cc1 (stereo not given) | 92.2 | 92.2 | –
CC(C)Cc1ccc(C(C)c2nc3cc(OCc4ccc(C(F)(F)F)cc4)ccc3n2Cc2ccccc2C(F)(F)F)cc1 (stereo not given) | 91.7 | 94.3 | –
Cc1ccccc1COc1ccc2c(c1)nc(C(C)c1ccc(CC(C)C)cc1)n2Cc1ccccc1C(F)(F)F (stereo not given) | 97.1 | 89.7 | –
CC(C)Cc1ccc(C(C)c2nc3cc(OCc4ccc(Br)cc4)ccc3n2Cc2ccccc2C(F)(F)F)cc1 (stereo not given) | 108 | 94.4 | –
CCC#CCOc1ccc2c(c1)nc(C(C)c1ccc(CC(C)C)cc1)n2Cc1ccccc1C(F)(F)F (stereo not given) | 55.6 | – | –
CC(C)Cc1ccc(C(C)c2nc3cc(OCc4cccc(F)c4)ccc3n2Cc2ccccc2C(F)(F)F)cc1 (stereo not given) | 92 | 85.9 | –
CC(C)Cc1ccc(C(C)c2nc3cc(OCc4ccccc4C#N)ccc3n2Cc2ccccc2Cl)cc1 (stereo not given) | 39.9 | 15.6 | IC50 [4]: 120 nM
CC(c1cc2ccccc2s1)N(O)C(N)=O (stereo not given) | – | – | inhibition [10]: > 80%
CC(C)Cc1ccc(C(C)c2nc3cc(OCc4ccccc4C#N)ccc3n2Cc2ccccc2C(F)(F)F)cc1 (stereo not given) | 65.2 | – | –
